Measurements: ChEMBL document CHEMBL2331216, “Synthesis and biological activities of a new class of heat shock protein 90 inhibitors, designed by energy-based pharmacophore virtual screening” (J Med Chem, 2013)
Active and inactive are the calls of the source.

Key:
[1] = Antiproliferative activity against human melanoma cells after 48 hrs by sulforhodamine B assay; format: functional; conditions: Melanoma cell
In short: (§1)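 Compounds run through the NCI DTP screen on its full human tumour cell line panels. Those that passed the selection criteria were tested twice in the five-dose concentration format. The MG_MID for each experiment is the arithmetic mean over all cell lines tested.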

[2] = Antiproliferative activity against human leukemia cells after 48 hrs by sulforhodamine B assay; format: functional; conditions: Leukemia cell; in short: as §1
Heat shock protein HSP90 [3] = target: T1, Heat shock protein HSP90 (Homo sapiens, UniProt P07900+P08238); assay: Inhibition of biotinylated geldanamycin binding to human recombinant Hsp90 ATP binding domain after 60 mins by fluorescence assay; format: protein assay
[4] = Antiproliferative activity against human breast cancer cells after 48 hrs by sulforhodamine B assay; format: functional; conditions: Cancer cell lines; in short: as §1
[5] = Antiproliferative activity against human CNS cancer cells after 48 hrs by sulforhodamine B assay; format: functional; conditions: Cancer cell lines; in short: as §1
[6] = Antiproliferative activity against human colon cancer cells after 48 hrs by sulforhodamine B assay; format: functional; conditions: Cancer cell lines; in short: as §1
[7] = Antiproliferative activity against human non-small cell lung cancer cells after 48 hrs by sulforhodamine B assay; format: functional; conditions: Cancer cell lines; in short: as §1
[8] = Antiproliferative activity against human ovarian cancer cells after 48 hrs by sulforhodamine B assay; format: functional; conditions: Cancer cell lines; in short: as §1
[9] = Antiproliferative activity against human renal cancer cells after 48 hrs by sulforhodamine B assay; format: functional; conditions: Cancer cell lines; in short: as §1
[10] = Antiproliferative activity against human prostate cancer cells after 48 hrs by sulforhodamine B assay; format: functional; conditions: Cancer cell lines; in short: as §1
SF-295 = assay: Antiproliferative activity against human SF295 cells after 48 hrs by sulforhodamine B assay; format: functional; conditions: SF-295, 48 h; in short: as §1
NCI-H522 = assay: Antiproliferative activity against human NCI-H522 cells after 48 hrs by sulforhodamine B assay; format: functional; conditions: NCI-H522, 48 h; in short: as §1
MCF7 [11] = assay: Cell cycle arrest in human MCF7 cells assessed as decrease in S phase cells at 0.548 uM after 48 hrs by propidium iodide staining-based FACS flow cytometric analysis; format: functional
In short: (§2)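 Cells were collected and DNA stained with propidium iodide. Flow cytometry gave the cell cycle phase distribution against untreated controls. Values are mean ± SD of three independent experiments.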

MCF7 [12] = assay: Cell cycle arrest in human MCF7 cells assessed as decrease in G0/G1 phase cells at 0.548 uM after 48 hrs by propidium iodide staining-based FACS flow cytometric analysis; format: functional; in short: as §2
MCF7 [13] = assay: Cell cycle arrest in human MCF7 cells assessed as decrease in G2/M phase cells at 0.548 uM after 48 hrs by propidium iodide staining-based FACS flow cytometric analysis; format: functional; in short: as §2
MCF7 [14] = assay: Cell cycle arrest in human MCF7 cells assessed as accumulation at sub G0/G1 phase at 0.548 uM after 48 hrs by propidium iodide staining-based FACS flow cytometric analysis; format: functional; in short: as §2
MCF7 [15] = assay: Cell cycle arrest in human MCF7 cells assessed as decrease in S phase cells at 0.548 uM after 24 hrs by propidium iodide staining-based FACS flow cytometric analysis (reference value: 11 %); format: functional; parameters: scale not given: the % may be the effect or the level left; in short: as §2
MCF7 [16] = assay: Cell cycle arrest in human MCF7 cells assessed as decrease in G0/G1 phase cells at 0.548 uM after 24 hrs by propidium iodide staining-based FACS flow cytometric analysis (reference value: 65 %); format: functional; parameters: scale not given: the % may be the effect or the level left; in short: as §2
MCF7 [17] = assay: Cell cycle arrest in human MCF7 cells assessed as increase in G2/M phase cells at 0.548 uM after 24 hrs by propidium iodide staining-based FACS flow cytometric analysis (reference value: 24 %); format: functional; in short: as §2
Heat shock protein HSP90 [18] = target: T1, Heat shock protein HSP90; assay: Inhibition of Hsp90 in human MCF7 cells assessed as decrease in Cdk4 level at 0.5 to 2 fold GI50 after 24 hrs by Western blotting analysis; format: cell-based
In short: (§3)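 Total cellular extracts were analysed by Western blot for Cdk4, c-Raf, ErbB2 and Hsp72, with β-actin as the loading control.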

Heat shock protein HSP90 [19] = target: T1, Heat shock protein HSP90; assay: Inhibition of Hsp90 in human MCF7 cells assessed as decrease in cRAF level at 0.5 to 2 fold GI50 after 24 hrs by Western blotting analysis; format: cell-based; in short: as §3
Heat shock protein HSP90 [20] = target: T1, Heat shock protein HSP90; assay: Inhibition of Hsp90 in human MCF7 cells assessed as decrease in ErbB2 level at 0.5 to 2 fold GI50 after 24 hrs by Western blotting analysis; format: cell-based; in short: as §3
Heat shock protein HSP90 [21] = target: T1, Heat shock protein HSP90; assay: Inhibition of Hsp90 in human MCF7 cells assessed as decrease in Cdk4 level after 24 hrs by Western blotting analysis; format: cell-based; in short: as §3
Heat shock protein HSP90 [22] = target: T1, Heat shock protein HSP90; assay: Inhibition of Hsp90 in human MCF7 cells assessed as decrease in cRAF level after 24 hrs by Western blotting analysis; format: cell-based; in short: as §3
Heat shock protein HSP90 [23] = target: T1, Heat shock protein HSP90; assay: Inhibition of Hsp90 in human MCF7 cells assessed as decrease in ErbB2 level after 24 hrs by Western blotting analysis; format: cell-based; in short: as §3
Heat shock protein HSP90 [24] = target: T1, Heat shock protein HSP90; assay: Inhibition of Hsp90 in human MCF7 cells assessed as upregulation of Hsp72 at 0.5 to 2 fold GI50 after 24 hrs by Western blotting analysis; format: cell-based; in short: as §3
MCF7 [25] = assay: Antitumor activity in human MCF7 cells assessed as induction of necrosis after 24 hrs by LDH assay; format: functional, cell-based
MCF7 [26] = assay: Cell cycle arrest in human MCF7 cells assessed as accumulation at G2/M phase after 24 hrs by propidium iodide staining-based FACS flow cytometric analysis; format: functional; in short: as §2

In the case of `CS(=O)(=O)Nc1cccc(-c2cc(-c3ccccc3Cl)c(C#N)c(N)n2)c1`, the GI50 [1] is reported as 660 nM, the GI50 [2] is reported as 580 nM and the EC50 (Heat shock protein HSP90 [3]) is reported as 950 nM. For the same compound, the GI50 [4] was 460 nM, the GI50 [5] was 510 nM and the GI50 [6] was 550 nM. It also gave a GI50 [7] of 1100 nM, a GI50 [8] of 980 nM and a GI50 [9] of 660 nM. For the same compound, the GI50 [10] was 780 nM.

`COc1ccc(-c2cc(-c3cccc(NS(C)(=O)=O)c3)nc(N)c2C#N)cc1` showed a GI50 [1] of 80 nM, a GI50 [2] of 100 nM and an EC50 (Heat shock protein HSP90 [3]) of 541 nM. It also gave a GI50 [4] of 140 nM, a GI50 [5] of 80 nM and a GI50 [6] of 100 nM. For the same compound, the GI50 [7] was 130 nM, the GI50 [8] was 220 nM and the GI50 [9] was 130 nM. For the same compound, the GI50 [10] was 130 nM.

In the case of `CS(=O)(=O)Nc1cccc(-c2cc(-c3ccc(O)cc3)c(C#N)c(N)n2)c1`, the EC50 (Heat shock protein HSP90 [3]) is reported as > 10000 nM.

With `CN(C)c1ccc(-c2cc(-c3cccc(NS(C)(=O)=O)c3)nc(N)c2C#N)cc1` the GI50 [1] was 60 nM, the GI50 [2] was 40 nM and the EC50 (Heat shock protein HSP90 [3]) was 371 nM. It also gave a GI50 [4] of 100 nM, a GI50 [5] of 40 nM and a GI50 [6] of 40 nM. The GI50 [7] was 60 nM, the GI50 [8] was 80 nM and the GI50 [9] was 50 nM. It also gave a GI50 [10] of 30 nM.

In the case of `COc1cccc(-c2cc(-c3cccc(NS(C)(=O)=O)c3)nc(N)c2C#N)c1`, the EC50 (Heat shock protein HSP90 [3]) is reported as > 10000 nM.

With `COc1ccccc1-c1cc(-c2cccc(NS(C)(=O)=O)c2)nc(N)c1C#N` the EC50 (Heat shock protein HSP90 [3]) was 634 nM.

For `CS(=O)(=O)Nc1cccc(-c2cc(-c3cccc(F)c3)c(C#N)c(N)n2)c1`, the EC50 (Heat shock protein HSP90 [3]) was > 10000 nM.

In the case of `COc1cccc(-c2cc(-c3cccc(NS(C)(=O)=O)c3)nc(N)c2C#N)c1O`, the GI50 (SF-295) is reported as 43 nM, the GI50 (NCI-H522) is reported as 24 nM and the Activity (MCF7 [11]) is reported as “Active”. The Activity (MCF7 [12]) was “Active”, the Activity (MCF7 [13]) was “Active” and the Activity (MCF7 [14]) was “Active”. It also gave an Activity (MCF7 [15]) of 7%, an Activity (MCF7 [16]) of 40% and an Activity (MCF7 [17]) of 53%. For the same compound, the GI50 [1] was 120 nM, the GI50 [2] was 140 nM and the EC50 (Heat shock protein HSP90 [3]) was 252 nM. For the same compound, the GI50 [4] was 260 nM, the GI50 [5] was 160 nM and the GI50 [6] was 150 nM. The GI50 [7] was 250 nM, the GI50 [8] was 210 nM and the GI50 [9] was 290 nM. For the same compound, the inhibition (Heat shock protein HSP90 [18]) was “Active”, the inhibition (Heat shock protein HSP90 [19]) was “Active” and the inhibition (Heat shock protein HSP90 [20]) was “Active”. The inhibition (Heat shock protein HSP90 [21]) was “Dose-dependent effect”, the inhibition (Heat shock protein HSP90 [22]) was “Dose-dependent effect” and the inhibition (Heat shock protein HSP90 [23]) was “Dose-dependent effect”. For the same compound, the inhibition (Heat shock protein HSP90 [24]) was “Active”, the Activity (MCF7 [25]) was “Active” and the Activity (MCF7 [26]) was “Dose-dependent effect”. It also gave a GI50 [10] of 130 nM.

With `CS(=O)(=O)Nc1cccc(-c2cc(-c3ccccc3Br)c(C#N)c(N)n2)c1` the EC50 (Heat shock protein HSP90 [3]) was > 10000 nM.

`COc1ccc(-c2cc(-c3cccc(NS(C)(=O)=O)c3)nc(N)c2C#N)cc1OC` showed an EC50 (Heat shock protein HSP90 [3]) of 867 nM.

`CCN(CC)c1ccc(-c2cc(-c3cccc(NS(C)(=O)=O)c3)nc(N)c2C#N)cc1` gave an EC50 (Heat shock protein HSP90 [3]) of 783 nM.
